MC4R antagonist: MC4R antagonists of cAMP signaling, primary screen, cell-based, TR-FRET, antagonist arm of biased-ligand search; 0.48% of 360,000 active; inhibition, % at 6.5 µM; MC4R-expressing cells, MTII-stimulated cAMP, LANCE TR-FRET;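 active means inhibition above its plate's cutoff, the mean of tested wells on that plate plus 3 SD, cut at about 29% in these data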;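 further: 0% = Melanotan II alone and 100% = Melanotan II plus saturating MCL0020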
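Test system: U2OS cells stably expressing human melanocortin 4 receptor (MC4R); also added: Melanotan II challenge; compound: 6.5 µM single dose; timing: 30-min compound preincubation, 1-h Melanotan II challenge, 1-h detection, room temperature; signal: Eu-cAMP/anti-cAMP TR-FRET, emission 671 nm; repeats: one well per compound, no replicates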
MC4R ag barr: MC4R agonists recruiting beta-arrestin, primary screen, cell-based, luminescence, agonist arm of biased-ligand search. U2OS MC4R beta-arrestin complementation; percent of melanotan II response, DMSO zero. activation, % at 8.9 µM. 0.98% of 360,000 active. AID 540308, 2011;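 active means activation above a per-plate cutoff, the mean activation of sample wells on that plate plus 3 SD, cut at about 8% in these data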
GAA850 FXN act: FXN promoter activators, primary screen, cell-based, luciferase luminescence, HEK293 lucGAA850; activation, % at 6 µM; HEK293 lucGAA850 FXN promoter luciferase reporter, 24 h; percent of 10 µM SAHA response; 0.56% of 360,000 active;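 active means activation above the average of all compounds screened plus 3 SD, cutoff fixed separately per campaign, cut at about 7.5% in these data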;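 further: 0% = DMSO wells and 100% = 10 µM SAHA wells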
AHR act: AHR activators, primary screen, cell-based, luminescence, luciferase reporter, human; Aryl hydrocarbon receptor (Homo sapiens), P35869; AHR-responsive luciferase reporter cells; 2.5% of 320,000 active; activation, % at 5 µM; in the data active means activation above about 47%;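 further: 0% = vehicle wells and 100% = reference agonist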
Target sequence (P35869 whole entry, looked up): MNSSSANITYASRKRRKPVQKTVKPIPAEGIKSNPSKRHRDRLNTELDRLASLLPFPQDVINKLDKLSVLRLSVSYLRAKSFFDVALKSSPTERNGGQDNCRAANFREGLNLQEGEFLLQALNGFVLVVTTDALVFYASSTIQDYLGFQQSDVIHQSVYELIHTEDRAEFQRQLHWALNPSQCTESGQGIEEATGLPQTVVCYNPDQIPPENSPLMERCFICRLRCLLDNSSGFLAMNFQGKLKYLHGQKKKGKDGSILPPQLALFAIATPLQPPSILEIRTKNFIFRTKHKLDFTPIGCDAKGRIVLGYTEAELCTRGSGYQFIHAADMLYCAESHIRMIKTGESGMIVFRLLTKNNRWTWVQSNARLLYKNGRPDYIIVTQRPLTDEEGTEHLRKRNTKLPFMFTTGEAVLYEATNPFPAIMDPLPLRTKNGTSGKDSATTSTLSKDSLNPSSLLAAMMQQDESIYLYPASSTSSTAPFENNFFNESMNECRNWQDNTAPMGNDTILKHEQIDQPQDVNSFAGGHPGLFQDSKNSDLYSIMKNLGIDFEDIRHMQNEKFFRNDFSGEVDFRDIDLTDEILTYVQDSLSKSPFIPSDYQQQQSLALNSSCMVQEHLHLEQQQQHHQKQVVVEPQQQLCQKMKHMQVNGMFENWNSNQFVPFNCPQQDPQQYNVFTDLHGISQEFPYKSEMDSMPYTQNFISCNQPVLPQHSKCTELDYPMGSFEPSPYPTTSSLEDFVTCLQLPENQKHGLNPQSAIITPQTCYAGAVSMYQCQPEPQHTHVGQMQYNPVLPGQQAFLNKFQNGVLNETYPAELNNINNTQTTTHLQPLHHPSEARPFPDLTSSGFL
HTR2A ag: mouse Htr2a agonists via beta-arrestin recruitment, primary screen, cell-based, luminescence. AID 624169, 2012. 0.66% of 360,000 active. CHO-K1 mHTR2A beta-arrestin complementation; percent of 30 µM serotonin response. 5-hydroxytryptamine receptor 2A (Mus musculus), P35363. activation, % at 7.6 µM;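 active means activation above a run cutoff, the mean activation of all tested compounds plus 3 SD, cut at about 14% in these data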;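 further: 0% = plate median of compound wells and 100% = 30 µM serotonin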
* hit, by the source's call. An excerpt weighted towards active compounds, which were near 4.7% of everything screened.

Results for Cc1c(CCOC(=O)C23CC4CC(CC(C4)C2)C3)sc[n+]1Cc1ccccc1 ?
MC4R antagonist: 3.2; MC4R ag barr: -1.1; GAA850 FXN act: 1.0; AHR act: 69.1*; HTR2A ag: -2.3

Results for Cc1cc(C)n2nc(-c3sccc3-n3c(C)ccc3C)cc2n1 ?
MC4R antagonist: -5.1; MC4R ag barr: -0.5; GAA850 FXN act: 2.0; AHR act: 52.0*; HTR2A ag: -4.2

What do the screens show for `N#Cc1cc2ccccc2nc1SCC(=O)NC1CC1`?
MC4R antagonist: 11.7; MC4R ag barr: 1.1; GAA850 FXN act: 3.7; AHR act: 64.0*; HTR2A ag: 5.2

What do the screens show for `O=C(OCCNc1nc(-c2ccccc2)nc2ccccc12)c1ccncc1`?
MC4R antagonist: 2.6; MC4R ag barr: -1.7; GAA850 FXN act: -0.6; AHR act: 47.5*; HTR2A ag: -4.3

Results for CN(C)S(=O)(=O)Oc1ccsc1C(=O)Nc1ccccc1Cl ?
MC4R antagonist: -0.7; MC4R ag barr: -2.3; GAA850 FXN act: -1.4; AHR act: 6.3; HTR2A ag: -9.9

How did CC(C)n1c(NCc2nc3ccccc3n2C)nc2ccccc21 do in these assays?
MC4R antagonist: 0.7; MC4R ag barr: -0.9; GAA850 FXN act: -2.6; AHR act: 15.2; HTR2A ag: 3.8

What do the screens show for `Cc1ccc(OCCN2CCC2(C)C(=O)Nc2ccc3c(c2)OCCO3)cc1` (centres undefined)?
MC4R antagonist: 2.8; MC4R ag barr: -0.1; GAA850 FXN act: 0.9; HTR2A ag: -2.5

What do the screens show for `Cc1cc(C)n(-c2nc(C)nc3c2cnn3-c2ccccc2)n1`?
MC4R antagonist: 4.2; MC4R ag barr: 0.4; GAA850 FXN act: -1.0; AHR act: 48.8*; HTR2A ag: 2.0

What do the screens show for `CC1=CCC2C(=O)N(c3cccc(C(=O)Nc4ccc(Cl)cc4)c3)C(=O)C2C1` (centres undefined)?
MC4R antagonist: -1.7; MC4R ag barr: -2.9; GAA850 FXN act: -0.3; AHR act: 69.3*; HTR2A ag: -0.7

What do the screens show for `O=C(NC(=S)Nc1ccccc1N1CCOCC1)c1ccc(Br)cc1`?
MC4R antagonist: 5.7; MC4R ag barr: -2.0; GAA850 FXN act: 2.7; AHR act: 55.4*; HTR2A ag: -1.3

What do the screens show for `O=c1[nH]nc(Sc2ccccc2)c(=S)[nH]1`?
MC4R antagonist: -6.3; MC4R ag barr: -3.7; GAA850 FXN act: 0.2; HTR2A ag: -5.1

Results for O=[N+]([O-])c1ccc2cn(C3OC(CO)C(O)C3O)nc2c1 (centres undefined) ?
MC4R antagonist: 5.2; MC4R ag barr: 0.3; GAA850 FXN act: 2.0; HTR2A ag: -0.3

Results for COc1ccccc1N1CCN(C(=O)C(=O)c2cccc([N+](=O)[O-])c2)CC1 ?
HTR2A ag: -1.5

How did Cc1ccc(S(=O)(=O)N2CCOCC2)cc1C(=O)Nc1ccccc1N1CCOCC1 do in these assays?
MC4R antagonist: 1.9; MC4R ag barr: 1.2; GAA850 FXN act: 0.9; AHR act: 3.6; HTR2A ag: 4.6

What do the screens show for `COc1ccccc1C=NN=Cc1ccccc1OC`?
MC4R antagonist: -2.8; MC4R ag barr: 3.6; GAA850 FXN act: -1.1; HTR2A ag: 6.3

What do the screens show for `Cc1ccc(NC(=O)Nc2cc(S(C)(=O)=O)ccc2Cl)cc1`?
MC4R antagonist: 7.4; MC4R ag barr: -1.1; GAA850 FXN act: 4.0; AHR act: 47.0*; HTR2A ag: -7.8

What do the screens show for `C[C@H](CO)N1C[C@H](C)[C@@H](CN(C)C(=O)Nc2ccc(F)cc2)Oc2cc(Br)ccc2S1(=O)=O`?
MC4R antagonist: -4.2; MC4R ag barr: 1.3; GAA850 FXN act: -1.0; HTR2A ag: -5.9

Results for COc1cccc(C(=O)Nc2ccc3c(c2)n(C)c(=O)n3C)c1 ?
MC4R antagonist: -3.5; MC4R ag barr: 0.0; GAA850 FXN act: -0.3; AHR act: 47.7*; HTR2A ag: 3.7

Results for COc1ccc(C2COC(=O)C2=N)c(NC(=O)c2ccc(Cl)cc2)c1 (centres undefined) ?
MC4R antagonist: 7.4; MC4R ag barr: -1.5; GAA850 FXN act: 0.1; AHR act: 75.8*; HTR2A ag: -3.7

How did CSc1nc(N)nc2c1ncn2CC(=O)NCCCc1ccccc1 do in these assays?
MC4R antagonist: 3.8; MC4R ag barr: 0.2; GAA850 FXN act: -0.5; AHR act: -1.2; HTR2A ag: 1.0

How did CC(C)n1c2ccccc2c2nc3ccccc3nc21 do in these assays?
MC4R antagonist: 2.7; MC4R ag barr: 7.2; GAA850 FXN act: 2.1; AHR act: 56.9*; HTR2A ag: 3.0

How did COc1ccc(C(C#N)=Cc2cccc(OC)c2OC)cc1 do in these assays?
MC4R antagonist: -10.0; MC4R ag barr: -0.6; GAA850 FXN act: -2.4; HTR2A ag: -4.8

Results for CC(OC(=O)CCCN=C1NS(=O)(=O)c2ccccc21)C(=O)Nc1ccc(F)c(F)c1F (centres undefined) ?
MC4R antagonist: 0.4; MC4R ag barr: 0.8; GAA850 FXN act: -1.2; AHR act: 0.0; HTR2A ag: -0.6

How did CCOC(=O)N1CCC(N2C(=O)c3ccc(C(=O)O)cc3C2=O)CC1 do in these assays?
MC4R antagonist: 9.7; MC4R ag barr: -0.2; GAA850 FXN act: -0.2; AHR act: -4.0; HTR2A ag: -1.3

How did c1ccc(-c2nc(NCCCn3ccnc3)c3oc4ccccc4c3n2)cc1 do in these assays?
MC4R antagonist: 5.7; MC4R ag barr: 0.2; GAA850 FXN act: 1.4; AHR act: 82.3*; HTR2A ag: 0.9

What do the screens show for `CC(C)c1ccc(NC(=O)c2snc3ccc(Cl)cc23)cc1`?
MC4R antagonist: -4.7; MC4R ag barr: 2.3; GAA850 FXN act: 4.9; AHR act: 54.6*; HTR2A ag: -4.2

Results for CCN1CCN(C(=O)C2CCC(=O)N(Cc3cccc(C(F)(F)F)c3)C2)CC1 (centres undefined) ?
MC4R antagonist: -6.2; MC4R ag barr: -2.0; GAA850 FXN act: 1.4; AHR act: -0.8; HTR2A ag: 3.7

How did CC(=O)Nc1cccc(-c2cc(NC(C)=O)c3ncc(-c4cccc(C(C)=O)c4)n3c2)c1 do in these assays?
MC4R antagonist: 8.3; MC4R ag barr: 8.6*; GAA850 FXN act: -3.5; HTR2A ag: -0.1

What do the screens show for `O=C(Nc1ccc2c(c1)OCO2)c1ccc(Br)o1`?
MC4R antagonist: -5.9; MC4R ag barr: 2.0; GAA850 FXN act: 6.0; AHR act: 129.1*; HTR2A ag: -1.5

What do the screens show for `CCn1c(=O)cc(OCC(=O)NCc2cccs2)c2ccccc21`?
MC4R antagonist: 1.6; MC4R ag barr: -1.6; GAA850 FXN act: -1.3; AHR act: 67.9*; HTR2A ag: -0.3

How did CC(=O)Nc1ccc(O)c(-c2nc3ccccc3s2)c1 do in these assays?
MC4R antagonist: 8.5; MC4R ag barr: 0.6; GAA850 FXN act: 4.3; AHR act: 71.5*; HTR2A ag: -0.7

Results for CC(C)N(C)Cc1nnnn1CC(=O)N(C)Cc1ccc(F)cc1 ?
MC4R antagonist: 16.5; MC4R ag barr: 0.9; GAA850 FXN act: 1.0; AHR act: 49.4*; HTR2A ag: 1.5

Screens (PubChem BioAssay)
